Residue numbers refer to the chain shown, from its start.
How the values were obtained:
Details in all cases: stereoisomer not certain
OR7A5 M81I = tested on: T1, OR7A5 M81I
T1 sequence (whole entry): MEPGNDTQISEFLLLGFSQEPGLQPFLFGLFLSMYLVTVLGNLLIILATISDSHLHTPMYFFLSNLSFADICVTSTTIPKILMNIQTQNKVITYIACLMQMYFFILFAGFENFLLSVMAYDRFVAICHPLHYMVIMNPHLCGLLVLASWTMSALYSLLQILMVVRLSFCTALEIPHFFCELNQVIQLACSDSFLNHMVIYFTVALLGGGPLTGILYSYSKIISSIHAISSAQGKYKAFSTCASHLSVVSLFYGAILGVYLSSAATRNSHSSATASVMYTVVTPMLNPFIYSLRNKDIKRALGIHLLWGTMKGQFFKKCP
Outline: (§1)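 Values were gathered from published papers (main text and supplementary material), with extra details requested from the original authors when needed, and checked for typos and inconsistencies. Each receptor–molecule pair is called responsive (active) if the original authors judged the measured signal statistically different from baseline, and non-responsive (inactive) otherwise. Assay methods varied by source, often transient mammalian cell-line luciferase assays. Recorded details include cell line, G-protein, co-transfected protein and tags.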

OR7C1 (Homo sapiens) = target: T2, OR7C1 (Homo sapiens) (UniProt O76099)
T2 sequence (whole entry): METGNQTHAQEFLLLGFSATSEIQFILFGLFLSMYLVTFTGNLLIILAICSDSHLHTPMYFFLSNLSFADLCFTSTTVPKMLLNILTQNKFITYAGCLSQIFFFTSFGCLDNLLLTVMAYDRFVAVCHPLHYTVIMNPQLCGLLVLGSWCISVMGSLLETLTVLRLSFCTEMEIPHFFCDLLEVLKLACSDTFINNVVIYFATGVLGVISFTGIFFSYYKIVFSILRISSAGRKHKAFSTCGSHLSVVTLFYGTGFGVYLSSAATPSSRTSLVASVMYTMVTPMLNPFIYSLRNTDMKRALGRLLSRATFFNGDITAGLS
Outline: as §1

OR7C1 V126I E171K = tested on: T3, OR7C1 V126I E171K
T3 sequence (whole entry): T2 sequence (whole entry) with V126I, E171K
Outline: as §1

OR7C2 (Homo sapiens) = target: T4, OR7C2 (Homo sapiens) (UniProt O60412)
T4 sequence (whole entry): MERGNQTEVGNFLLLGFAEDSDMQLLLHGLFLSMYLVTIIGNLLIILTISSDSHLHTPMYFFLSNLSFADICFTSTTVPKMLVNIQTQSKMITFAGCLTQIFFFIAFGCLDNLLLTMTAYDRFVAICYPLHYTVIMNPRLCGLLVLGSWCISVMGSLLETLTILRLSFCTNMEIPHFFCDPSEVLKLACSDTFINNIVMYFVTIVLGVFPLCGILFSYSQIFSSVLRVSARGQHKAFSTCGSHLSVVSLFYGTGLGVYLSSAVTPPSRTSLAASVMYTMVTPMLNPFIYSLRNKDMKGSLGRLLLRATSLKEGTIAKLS
Outline: as §1

OR7D2 (Homo sapiens) = target: T5, OR7D2 (Homo sapiens) (UniProt Q96RA2)
T5 sequence (whole entry): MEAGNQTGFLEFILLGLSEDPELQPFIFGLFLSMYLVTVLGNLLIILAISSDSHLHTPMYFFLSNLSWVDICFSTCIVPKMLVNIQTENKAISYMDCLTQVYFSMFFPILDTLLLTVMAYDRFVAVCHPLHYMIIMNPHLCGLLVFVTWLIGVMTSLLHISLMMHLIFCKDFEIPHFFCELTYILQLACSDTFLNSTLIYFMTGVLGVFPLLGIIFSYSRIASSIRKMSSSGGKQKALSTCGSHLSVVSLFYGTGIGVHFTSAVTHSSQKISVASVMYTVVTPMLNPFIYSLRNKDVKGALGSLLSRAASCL
Outline: as §1

OR7D4 (Homo sapiens) = target: T6, OR7D4 (Homo sapiens) (UniProt Q8NG98)
T6 sequence (whole entry): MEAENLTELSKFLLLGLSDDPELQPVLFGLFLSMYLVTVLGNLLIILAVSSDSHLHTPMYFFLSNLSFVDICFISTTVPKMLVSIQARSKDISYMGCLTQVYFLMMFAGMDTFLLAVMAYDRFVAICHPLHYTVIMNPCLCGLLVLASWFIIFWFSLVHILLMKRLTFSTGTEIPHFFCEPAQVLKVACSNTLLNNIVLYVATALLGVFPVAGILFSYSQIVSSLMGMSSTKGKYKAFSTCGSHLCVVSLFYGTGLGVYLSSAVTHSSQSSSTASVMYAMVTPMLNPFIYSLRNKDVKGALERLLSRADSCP
Outline: as §1

OR7D4 R88W = tested on: T7, OR7D4 R88W
T7 sequence (whole entry): T6 sequence (whole entry) with R88W
Outline: as §1

OR7D4 = tested on: T8, OR7D4
T8 sequence (whole entry): T6 sequence (whole entry) with R88W, T133M
Outline: as §1

OR7E24 (Homo sapiens) = target: T9, OR7E24 (Homo sapiens) (UniProt Q6IFN5)
T9 sequence (whole entry): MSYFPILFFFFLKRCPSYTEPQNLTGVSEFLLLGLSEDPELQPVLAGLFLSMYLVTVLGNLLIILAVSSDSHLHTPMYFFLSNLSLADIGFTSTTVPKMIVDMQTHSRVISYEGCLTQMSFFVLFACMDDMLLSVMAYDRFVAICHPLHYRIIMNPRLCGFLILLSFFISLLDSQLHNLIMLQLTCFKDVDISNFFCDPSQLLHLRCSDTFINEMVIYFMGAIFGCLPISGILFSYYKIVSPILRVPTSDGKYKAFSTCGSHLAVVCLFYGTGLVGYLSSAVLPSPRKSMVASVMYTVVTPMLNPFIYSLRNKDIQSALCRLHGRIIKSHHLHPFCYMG
Outline: as §1

OR7G1 (Homo sapiens) = target: T10, OR7G1 (Homo sapiens) (UniProt Q8NGA0)
T10 sequence (whole entry): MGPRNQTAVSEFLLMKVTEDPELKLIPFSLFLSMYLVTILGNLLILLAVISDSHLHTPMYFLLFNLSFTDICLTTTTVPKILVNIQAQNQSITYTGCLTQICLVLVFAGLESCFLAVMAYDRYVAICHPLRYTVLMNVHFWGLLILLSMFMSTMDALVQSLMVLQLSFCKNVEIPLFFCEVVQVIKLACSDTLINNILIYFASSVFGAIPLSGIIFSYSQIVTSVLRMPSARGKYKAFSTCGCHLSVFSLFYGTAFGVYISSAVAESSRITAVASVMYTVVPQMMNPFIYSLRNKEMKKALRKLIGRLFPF
Outline: as §1

OR7G2 = tested on: T11, OR7G2
T11 sequence (whole entry): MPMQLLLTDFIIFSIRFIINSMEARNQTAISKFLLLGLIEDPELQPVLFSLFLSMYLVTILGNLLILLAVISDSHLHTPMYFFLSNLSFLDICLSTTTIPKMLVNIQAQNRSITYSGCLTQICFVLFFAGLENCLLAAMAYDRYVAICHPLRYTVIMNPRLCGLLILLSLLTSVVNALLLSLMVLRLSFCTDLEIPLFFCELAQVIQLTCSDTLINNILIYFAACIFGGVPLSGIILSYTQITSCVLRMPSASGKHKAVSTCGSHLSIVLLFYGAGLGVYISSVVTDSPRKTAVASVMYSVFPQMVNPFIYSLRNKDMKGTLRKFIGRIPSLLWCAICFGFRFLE
Outline: as §1

OR7G3 (Homo sapiens) = target: T12, OR7G3 (Homo sapiens) (UniProt Q8NG95)
T12 sequence (whole entry): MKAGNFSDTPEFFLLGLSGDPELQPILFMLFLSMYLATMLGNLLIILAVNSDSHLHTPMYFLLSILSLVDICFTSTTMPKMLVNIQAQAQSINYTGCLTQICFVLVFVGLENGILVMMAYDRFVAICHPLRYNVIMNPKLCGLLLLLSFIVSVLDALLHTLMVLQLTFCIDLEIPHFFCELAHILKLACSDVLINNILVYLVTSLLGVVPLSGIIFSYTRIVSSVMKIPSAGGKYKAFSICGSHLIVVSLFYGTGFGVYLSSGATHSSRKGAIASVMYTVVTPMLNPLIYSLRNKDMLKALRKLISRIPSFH
Outline: as §1

OR7G3 M29V = tested on: T13, OR7G3 M29V
T13 sequence (whole entry): T12 sequence (whole entry) with M29V
Outline: as §1

OR8A1 (Homo sapiens) = target: T14, OR8A1 (Homo sapiens) (UniProt Q8NGG7)
T14 sequence (whole entry): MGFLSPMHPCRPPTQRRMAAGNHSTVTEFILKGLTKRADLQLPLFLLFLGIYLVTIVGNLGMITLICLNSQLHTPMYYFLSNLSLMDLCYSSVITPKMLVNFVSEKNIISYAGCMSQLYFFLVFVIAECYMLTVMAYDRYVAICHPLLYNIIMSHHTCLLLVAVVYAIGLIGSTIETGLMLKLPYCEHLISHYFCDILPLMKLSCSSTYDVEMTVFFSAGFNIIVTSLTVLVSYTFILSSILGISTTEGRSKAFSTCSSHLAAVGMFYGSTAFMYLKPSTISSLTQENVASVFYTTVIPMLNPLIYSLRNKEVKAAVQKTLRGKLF
Outline: as §1

OR8B12 (Homo sapiens) = target: T15, OR8B12 (Homo sapiens) (UniProt Q8NGG6)
T15 sequence (whole entry): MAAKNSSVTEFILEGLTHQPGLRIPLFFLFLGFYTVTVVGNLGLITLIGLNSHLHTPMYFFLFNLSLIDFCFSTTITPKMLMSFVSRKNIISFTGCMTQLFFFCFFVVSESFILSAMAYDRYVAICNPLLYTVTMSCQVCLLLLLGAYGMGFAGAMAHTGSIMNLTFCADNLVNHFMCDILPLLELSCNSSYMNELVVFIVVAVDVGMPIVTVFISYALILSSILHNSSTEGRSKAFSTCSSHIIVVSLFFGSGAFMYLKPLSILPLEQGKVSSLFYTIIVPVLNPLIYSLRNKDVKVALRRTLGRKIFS
Outline: as §1

OR8B2 (Homo sapiens) = target: T16, OR8B2 (Homo sapiens) (UniProt Q96RD0)
T16 sequence (whole entry): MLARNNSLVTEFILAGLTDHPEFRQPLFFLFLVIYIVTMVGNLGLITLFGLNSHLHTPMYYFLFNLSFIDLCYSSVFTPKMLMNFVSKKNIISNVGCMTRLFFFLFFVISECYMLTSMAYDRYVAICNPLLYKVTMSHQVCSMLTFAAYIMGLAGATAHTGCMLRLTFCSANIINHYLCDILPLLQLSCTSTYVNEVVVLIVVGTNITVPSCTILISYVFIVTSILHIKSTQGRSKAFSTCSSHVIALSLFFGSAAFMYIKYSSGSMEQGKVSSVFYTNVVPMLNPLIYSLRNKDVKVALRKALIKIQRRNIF
Outline: as §1

OR8B2 L164F = tested on: T17, OR8B2 L164F
T17 sequence (whole entry): T16 sequence (whole entry) with L164F
Outline: as §1

OR8B2 S273F = tested on: T18, OR8B2 S273F
T18 sequence (whole entry): T16 sequence (whole entry) with S273F
Outline: as §1

OR8B3 (Homo sapiens) = target: T19, OR8B3 (Homo sapiens) (UniProt Q8NGG8)
T19 sequence (whole entry): T16 sequence (whole entry) with R24Q, I34V, T47I, N94Y, R100Q, T205I, T208M
Outline: as §1

OR7G2 (Homo sapiens) = target: T20, OR7G2 (Homo sapiens) (UniProt Q8NG99)
T20 sequence (whole entry): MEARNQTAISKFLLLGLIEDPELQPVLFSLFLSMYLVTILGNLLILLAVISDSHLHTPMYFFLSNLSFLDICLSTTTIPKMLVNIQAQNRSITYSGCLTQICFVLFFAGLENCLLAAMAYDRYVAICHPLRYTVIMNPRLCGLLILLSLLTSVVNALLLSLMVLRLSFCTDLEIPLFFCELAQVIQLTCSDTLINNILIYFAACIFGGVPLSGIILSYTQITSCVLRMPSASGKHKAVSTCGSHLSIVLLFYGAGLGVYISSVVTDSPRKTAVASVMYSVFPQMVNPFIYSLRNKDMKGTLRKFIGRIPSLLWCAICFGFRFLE
Outline: as §1

Measured: odorant receptor agonist call

CCC1OC(=O)C(O)=C1C (stereo not drawn)
not listed: OR7G2 (Homo sapiens)
inactive: all other assays above

O=c1ccc2ccccc2o1
inactive: OR8B2 (Homo sapiens)

CC(=O)c1c(C)c([N+](=O)[O-])c(C(C)(C)C)c([N+](=O)[O-])c1C
not listed: OR7A5 M81I | OR7C1 V126I E171K | OR7D4 R88W | OR7D4 | OR7G2 | OR7G3 M29V | OR8B2 L164F | OR8B2 S273F
inactive: all other assays above

CC1CCCCCCCCCCCCC(=O)C1 (stereo not drawn)
not listed: OR7A5 M81I | OR7C1 V126I E171K | OR7D4 R88W | OR7D4 | OR7G2 | OR7G3 M29V | OR8B2 L164F | OR8B2 S273F
inactive: all other assays above

CC1=NC(C)C(C)S1 (stereo not drawn)
not listed: OR7G2 (Homo sapiens)
inactive: all other assays above

CCCC(S)CCOC(C)=O (stereo not drawn)
not listed: OR7G2 (Homo sapiens)
inactive: all other assays above

CCCCCC(=O)C(C)C(C)=O (stereo not drawn)
not listed: OR7A5 M81I | OR7C1 V126I E171K | OR7D4 R88W | OR7D4 | OR7G2 | OR7G3 M29V | OR8B2 L164F | OR8B2 S273F
inactive: all other assays above

CC1=C(O)C(=O)OC1C (stereo not drawn)
not listed: OR7G2 (Homo sapiens)
inactive: all other assays above

Reference: the M2OR odorant receptor database
